Results as given in ChEMBL document CHEMBL1137508, “Pentacyclic triterpenes. Part 5: synthesis and SAR study of corosolic acid derivatives as inhibitors of glycogen phosphorylases” (Bioorg Med Chem Lett, 2007).
pIC50: −log10 of the molar value. Active and inactive are the calls of the source. The calls are words filed in the database; no cut-off is given here.

Tests used:
[1] = (§1) Inhibition of rabbit muscle glycogen phosphorylase a; parameters: species or system Oryctolagus cuniculus
Method in brief: (§2)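 Rabbit muscle glycogen phosphorylase a activity was measured in the glycogen-synthesis direction by quantifying phosphate released from glucose-1-phosphate. Values are means of three experiments.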

[2] = species: Oryctolagus cuniculus; assay: as §1; method in brief: as §2

| SMILES | pIC50 [1] | Activity [2] |
| --- | --- | --- |
| CCC(=O)O[C@@H]1C[C@]2(C)[C@H]3CC=C4[C@@H]5[C@@H](C)[C@H](C)CC[C@]5(C(=O)O)CC[C@@]4(C)[C@]3(C)CC[C@H]2C(C)(C)[C@H]1O | 4.01 |  |
| CCOC(=O)[C@]12CC[C@@H](C)[C@H](C)[C@H]1C1=CC[C@@H]3[C@@]4(C)C[C@@H](O)[C@H](O)C(C)(C)[C@@H]4CC[C@@]3(C)[C@]1(C)CC2 | 4.33 |  |
| CCCC(=O)O[C@@H]1C[C@]2(C)[C@H]3CC=C4[C@@H]5[C@@H](C)[C@H](C)CC[C@]5(C(=O)O)CC[C@@]4(C)[C@]3(C)CC[C@H]2C(C)(C)[C@H]1O | 4.11 |  |
| C[C@H]1[C@H](C)CC[C@]2(C(=O)O[C@@H]3O[C@H](CO)[C@@H](O)[C@H](O)[C@H]3O)CC[C@]3(C)C(=CC[C@@H]4[C@@]5(C)C[C@@H](O)[C@H](O)C(C)(C)[C@@H]5CC[C@]43C)[C@H]12 | 3.98 |  |
| C[C@H]1[C@H](C)CC[C@]2(C(=O)OCc3ccccc3)CC[C@]3(C)C(=CC[C@@H]4[C@@]5(C)C[C@@H](O)C(=O)C(C)(C)[C@@H]5CC[C@]43C)[C@H]12 | 4.50 |  |
| C[C@H]1[C@H](C)CC[C@]2(C(=O)O)CC[C@]3(C)C(=CC[C@@H]4[C@@]5(C)C[C@@H](O)[C@@H](O)C(C)(C)[C@@H]5CC[C@]43C)[C@H]12 [PYGENIC ACID A] | 3.67 |  |
| CC(=O)OC[C@H]1O[C@@H](OC(=O)[C@]23CC[C@@H](C)[C@H](C)[C@H]2C2=CC[C@@H]4[C@@]5(C)C[C@@H](O)[C@H](O)C(C)(C)[C@@H]5CC[C@@]4(C)[C@]2(C)CC3)[C@H](OC(C)=O)[C@@H](OC(C)=O)[C@@H]1OC(C)=O | 3.43 |  |
| C[C@H]1[C@H](C)CC[C@]2(C(=O)O)CC[C@]3(C)C(=CC[C@@H]4[C@@]5(C)C[C@@H](O)[C@H](O)C(C)(C)[C@@H]5CC[C@]43C)[C@H]12 [COROSOLIC ACID] | 4.70 |  |
| C[C@H]1[C@H](C)CC[C@]2(C(=O)OCc3ccccc3)CC[C@]3(C)C(=CC[C@@H]4[C@@]5(C)C[C@@H](OS(C)(=O)=O)[C@H](O)C(C)(C)[C@@H]5CC[C@]43C)[C@H]12 | 4.36 |  |
| CCCC(=O)O[C@@H]1C[C@]2(C)[C@H]3CC=C4[C@@H]5[C@@H](C)[C@H](C)CC[C@]5(C(=O)O)CC[C@@]4(C)[C@]3(C)CC[C@H]2C(C)(C)[C@H]1OC(=O)CCC | 4.10 |  |
| CCOC(=O)COC(=O)[C@]12CC[C@@H](C)[C@H](C)[C@H]1C1=CC[C@@H]3[C@@]4(C)C[C@@H](O)[C@H](O)C(C)(C)[C@@H]4CC[C@@]3(C)[C@]1(C)CC2 | 3.99 |  |
| CC(=O)O[C@@H]1C[C@]2(C)[C@H]3CC=C4[C@@H]5[C@@H](C)[C@H](C)CC[C@]5(C(=O)O)CC[C@@]4(C)[C@]3(C)CC[C@H]2C(C)(C)[C@H]1O | 4.42 |  |
| CC(=O)O[C@@H]1C[C@]2(C)[C@H]3CC=C4[C@@H]5[C@@H](C)[C@H](C)CC[C@]5(C(=O)O)CC[C@@]4(C)[C@]3(C)CC[C@H]2C(C)(C)[C@H]1OC(C)=O | 4.46 |  |
| C[C@H]1[C@H](C)CC[C@]2(C(=O)OCc3ccccc3)CC[C@]3(C)C(=CC[C@@H]4[C@@]5(C)C[C@@H](O)[C@H](O)C(C)(C)[C@@H]5CC[C@]43C)[C@H]12 | 4.39 |  |
| C[C@H]1[C@H](C)CC[C@]2(C(=O)OCc3ccccc3)CC[C@]3(C)C(=CC[C@@H]4[C@@]5(C)C[C@@H](O)[C@@H](O)C(C)(C)[C@@H]5CC[C@]43C)[C@H]12 | 3.49 |  |
| C[C@H]1[C@H](C)CC[C@]2(C(=O)OCc3ccccc3)CC[C@]3(C)C(=CC[C@@H]4[C@@]5(C)C=C(O)C(=O)C(C)(C)[C@@H]5CC[C@]43C)[C@H]12 | 5.14 |  |

| SMILES | pIC50 [1] | Activity [2] |
| --- | --- | --- |
| CCCCOC(=O)[C@]12CC[C@@H](C)[C@H](C)[C@H]1C1=CC[C@@H]3[C@@]4(C)C[C@@H](O)[C@H](O)C(C)(C)[C@@H]4CC[C@@]3(C)[C@]1(C)CC2 | 4.04 |  |
| C[C@H]1[C@H](C)CC[C@]2(C(=O)OCc3ccccc3)CC[C@]3(C)C(=CC[C@@H]4[C@@]5(C)C[C@@H](OC(=O)CCC(=O)O)[C@H](OC(=O)CCC(=O)O)C(C)(C)[C@@H]5CC[C@]43C)[C@H]12 | 3.14 |  |
| COC(=O)[C@]12CC[C@@H](C)[C@H](C)[C@H]1C1=CC[C@@H]3[C@@]4(C)C[C@@H](O)[C@H](O)C(C)(C)[C@@H]4CC[C@@]3(C)[C@]1(C)CC2 [COROSOLIC ACID METHYL ESTER] | 4.47 |  |
| C[C@H]1[C@H](C)CC[C@]2(C(=O)OCc3ccccc3)CC[C@]3(C)C(=CC[C@@H]4[C@@]5(C)C[C@@H]6OC6C(C)(C)[C@@H]5CC[C@]43C)[C@H]12 (single isomer, unassigned) | 4.16 |  |
| C=CCOC(=O)[C@]12CC[C@@H](C)[C@H](C)[C@H]1C1=CC[C@@H]3[C@@]4(C)C[C@@H](O)[C@H](O)C(C)(C)[C@@H]4CC[C@@]3(C)[C@]1(C)CC2 | 4.04 |  |
| C[C@H]1[C@H](C)CC[C@]2(C(=O)O)CC[C@]3(C)C(=CC[C@@H]4[C@@]5(C)C[C@@H](OC(=O)c6ccccc6)[C@H](O)C(C)(C)[C@@H]5CC[C@]43C)[C@H]12 | 5.29 |  |
| CCC(=O)O[C@@H]1C[C@]2(C)[C@H]3CC=C4[C@@H]5[C@@H](C)[C@H](C)CC[C@]5(C(=O)O)CC[C@@]4(C)[C@]3(C)CC[C@H]2C(C)(C)[C@H]1OC(=O)CC | 4.13 |  |
| C[C@H]1[C@H](C)CC[C@]2(C(=O)O)CC[C@]3(C)C(=CC[C@@H]4[C@@]5(C)C[C@@H](OC(=O)CCC(=O)O)[C@H](OC(=O)CCC(=O)O)C(C)(C)[C@@H]5CC[C@]43C)[C@H]12 |  | inactive |
| C[C@H]1[C@H](C)CC[C@]2(C(=O)OCc3ccccc3)CC[C@]3(C)C(=CC[C@@H]4[C@@]5(C)C[C@H](O)[C@H](O)C(C)(C)[C@@H]5CC[C@]43C)[C@H]12 | 3.97 |  |
| C[C@H]1[C@H](C)CC[C@]2(C(=O)OCC(=O)O)CC[C@]3(C)C(=CC[C@@H]4[C@@]5(C)C[C@@H](O)[C@H](O)C(C)(C)[C@@H]5CC[C@]43C)[C@H]12 |  | inactive |
| Cc1ccc(S(=O)(=O)O[C@@H]2C[C@]3(C)[C@H]4CC=C5[C@@H]6[C@@H](C)[C@H](C)CC[C@]6(C(=O)OCc6ccccc6)CC[C@@]5(C)[C@]4(C)CC[C@H]3C(C)(C)[C@H]2O)cc1 | 3.35 |  |
| CCCCCC(=O)O[C@@H]1C[C@]2(C)[C@H]3CC=C4[C@@H]5[C@@H](C)[C@H](C)CC[C@]5(C(=O)O)CC[C@@]4(C)[C@]3(C)CC[C@H]2C(C)(C)[C@H]1O | 5.49 |  |
| C[C@H]1[C@H](C)CC[C@]2(C(=O)OCn3cccn3)CC[C@]3(C)C(=CC[C@@H]4[C@@]5(C)C[C@@H](O)[C@H](O)C(C)(C)[C@@H]5CC[C@]43C)[C@H]12 | 4.21 |  |
| C[C@H]1[C@H](C)CC[C@]2(C(=O)O)CC[C@]3(C)C(=CC[C@@H]4[C@@]5(C)C[C@H](O)[C@H](O)C(C)(C)[C@@H]5CC[C@]43C)[C@H]12 | 3.94 |  |
| CCCOC(=O)[C@]12CC[C@@H](C)[C@H](C)[C@H]1C1=CC[C@@H]3[C@@]4(C)C[C@@H](O)[C@H](O)C(C)(C)[C@@H]4CC[C@@]3(C)[C@]1(C)CC2 | 4.08 |  |
